Active and inactive are the calls of the source. The rule behind the calls is not given here.

As a reminder, the IC50 is the concentration needed to halve the response being measured.

In test [1] the target is Sodium- and chloride-dependent GABA transporter 3 (Homo sapiens, UniProt P48066, L314Q). In words: Inhibition of human GAT3 L314Q mutant expresses in tsA201 cells assessed as reduction in [3H]GABA uptake after 3 mins by scintillation counting method. Type of test: cell-based. The essentials:
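Site-directed mutant transporters transiently transfected (PolyFect) into tsA201 cells, plated and used about 24 h later. Cells were washed with HBSS containing 20 mM HEPES, 1 mM CaCl2 and 1 mM MgCl2, pH 7.4. Uptake of 30 nM [3H]GABA was run with varied inhibitor concentrations for 3 min at 37 °C, then three ice-cold washes and scintillation counting. IC50 was taken from variable-slope sigmoidal fits. Triplicates, at least three independent experiments.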

The next test deals with T1, GABA transporter 3 (Mus musculus, UniProt P31649).
T1 sequence (P31649 whole entry): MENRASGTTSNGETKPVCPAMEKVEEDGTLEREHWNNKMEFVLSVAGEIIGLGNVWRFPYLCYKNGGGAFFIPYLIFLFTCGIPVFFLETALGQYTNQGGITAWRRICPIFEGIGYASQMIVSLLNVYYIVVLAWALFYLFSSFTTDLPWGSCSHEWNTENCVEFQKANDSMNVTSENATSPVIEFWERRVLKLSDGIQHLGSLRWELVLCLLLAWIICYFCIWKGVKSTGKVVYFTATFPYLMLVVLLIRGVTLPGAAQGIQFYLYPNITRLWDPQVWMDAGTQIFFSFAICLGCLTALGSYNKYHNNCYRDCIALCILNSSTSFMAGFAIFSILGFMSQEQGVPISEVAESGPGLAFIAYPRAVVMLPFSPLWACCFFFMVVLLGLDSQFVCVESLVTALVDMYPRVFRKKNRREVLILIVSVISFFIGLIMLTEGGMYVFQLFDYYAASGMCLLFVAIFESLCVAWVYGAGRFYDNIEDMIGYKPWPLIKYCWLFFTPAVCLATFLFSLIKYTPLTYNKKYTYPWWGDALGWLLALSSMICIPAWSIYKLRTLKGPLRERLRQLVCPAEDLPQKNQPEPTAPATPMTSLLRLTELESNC
As to the kind of experiment: Inhibition of mouse GAT2 expressed in HEK293 cells assessed as reduction in [3H]GABA uptake after 3 mins by scintillation counting method. It counts as cell-based. The essentials: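 HEK293 cells stably expressing mouse GAT2 were kept under blasticidin-S (5 µg/mL) selection. Ice-cold washes preceded scintillation counting. IC50 came from a variable-slope sigmoidal fit.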

Test [2] has as its target T2, Sodium- and chloride-dependent GABA transporter 2 (Homo sapiens, UniProt Q9NSD5).
T2 sequence (Q9NSD5 whole entry): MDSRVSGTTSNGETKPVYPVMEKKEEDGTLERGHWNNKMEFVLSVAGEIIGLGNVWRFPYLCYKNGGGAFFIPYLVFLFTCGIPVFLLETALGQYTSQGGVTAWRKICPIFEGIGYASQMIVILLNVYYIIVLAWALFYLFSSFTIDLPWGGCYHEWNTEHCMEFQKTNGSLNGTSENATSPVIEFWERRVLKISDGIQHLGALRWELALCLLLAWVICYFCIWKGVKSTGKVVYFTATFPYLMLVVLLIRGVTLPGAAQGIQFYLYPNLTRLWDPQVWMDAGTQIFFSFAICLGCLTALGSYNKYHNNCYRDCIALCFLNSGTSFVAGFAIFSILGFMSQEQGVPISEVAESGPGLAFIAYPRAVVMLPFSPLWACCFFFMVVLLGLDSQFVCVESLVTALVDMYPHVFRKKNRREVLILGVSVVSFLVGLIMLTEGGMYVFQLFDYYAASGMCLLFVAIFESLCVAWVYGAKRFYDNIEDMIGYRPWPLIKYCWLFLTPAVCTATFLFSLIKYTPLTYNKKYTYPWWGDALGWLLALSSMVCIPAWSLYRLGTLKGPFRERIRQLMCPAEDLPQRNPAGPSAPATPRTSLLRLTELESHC
In words: Inhibition of human GAT2 expresses in tsA201 cells assessed as reduction in [3H]GABA uptake after 3 mins by scintillation counting method. It counts as cell-based. The method in brief:
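Wild-type human GAT transiently expressed in tsA201 cells via pcDNA5/FRT and PolyFect. Uptake of 30 nM [3H]GABA was run for 3 min at 37 °C in HBSS/20 mM HEPES with 1 mM CaCl2 and 1 mM MgCl2, pH 7.4, across a range of test concentrations. Ice-cold washes were followed by scintillation counting. IC50 was obtained by sigmoidal variable-slope fitting, reported as mean pIC50 ± S.E.M.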

For test [3], the target named is Sodium- and chloride-dependent betaine transporter (Homo sapiens, UniProt P48065, Y453A). As to the kind of experiment: Inhibition of human BGT1 Y453A mutant expressed in tsA201 cells assessed as reduction in [3H]GABA uptake after 3 mins by scintillation counting method. It counts as cell-based. The method in brief: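 tsA201 cells transiently transfected with wild-type or mutant human BGT1 (PolyFect) were plated about 24 h before assay. Three ice-cold washes followed, then scintillation counting.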
Sequence of Sodium- and chloride-dependent betaine transporter (P48065 whole entry Y453A): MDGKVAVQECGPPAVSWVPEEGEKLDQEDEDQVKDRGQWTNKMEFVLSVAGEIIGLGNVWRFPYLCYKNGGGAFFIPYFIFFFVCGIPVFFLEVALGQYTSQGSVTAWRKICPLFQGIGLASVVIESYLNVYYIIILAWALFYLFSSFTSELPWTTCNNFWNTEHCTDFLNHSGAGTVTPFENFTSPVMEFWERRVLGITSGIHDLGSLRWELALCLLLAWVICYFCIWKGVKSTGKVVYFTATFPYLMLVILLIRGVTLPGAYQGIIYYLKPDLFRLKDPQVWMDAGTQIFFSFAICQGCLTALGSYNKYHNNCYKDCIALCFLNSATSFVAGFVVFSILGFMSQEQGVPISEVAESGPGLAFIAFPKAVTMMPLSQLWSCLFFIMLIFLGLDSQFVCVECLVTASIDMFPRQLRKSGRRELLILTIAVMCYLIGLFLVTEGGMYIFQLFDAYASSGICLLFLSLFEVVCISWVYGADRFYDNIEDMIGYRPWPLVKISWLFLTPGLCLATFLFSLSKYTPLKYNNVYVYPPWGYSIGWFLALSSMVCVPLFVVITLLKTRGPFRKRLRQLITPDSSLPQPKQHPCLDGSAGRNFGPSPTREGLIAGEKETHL

Test [4] addresses 5-hydroxytryptamine receptor 2B (Homo sapiens) (UniProt P41595). As to the kind of experiment: Displacement of [3H]LSD from human 5-HT2B receptor expressed in HEK cell membranes at 10 uM after 90 mins by scintillation counting method.
Test [5] addresses D(1A) dopamine receptor (Homo sapiens) (UniProt P21728). As to the kind of experiment: Displacement of [3H]SCH23390 from human Dopamine receptor D1 receptor expressed in HEKT cell membranes at 10 uM after 90 mins by scintillation counting method. On the technique in general: Displacement assays read how much labelled ligand stays bound in the presence of the test substance.

Sequence of 5-hydroxytryptamine receptor 2B (Homo sapiens) (P41595 whole entry): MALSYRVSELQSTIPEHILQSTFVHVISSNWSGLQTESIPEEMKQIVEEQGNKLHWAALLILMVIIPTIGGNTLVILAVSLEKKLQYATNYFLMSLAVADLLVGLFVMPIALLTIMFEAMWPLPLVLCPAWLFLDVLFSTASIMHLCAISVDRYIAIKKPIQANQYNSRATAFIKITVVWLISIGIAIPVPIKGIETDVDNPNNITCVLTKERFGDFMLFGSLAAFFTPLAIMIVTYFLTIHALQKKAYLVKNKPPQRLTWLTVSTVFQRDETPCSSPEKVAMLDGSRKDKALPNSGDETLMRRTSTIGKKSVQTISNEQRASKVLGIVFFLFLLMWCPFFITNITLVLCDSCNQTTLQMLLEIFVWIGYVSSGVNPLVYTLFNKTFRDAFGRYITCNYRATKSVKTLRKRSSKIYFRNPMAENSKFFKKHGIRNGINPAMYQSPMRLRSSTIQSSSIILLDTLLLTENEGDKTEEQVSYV
Sequence of Sodium- and chloride-dependent GABA transporter 3 (P48066 whole entry L314Q): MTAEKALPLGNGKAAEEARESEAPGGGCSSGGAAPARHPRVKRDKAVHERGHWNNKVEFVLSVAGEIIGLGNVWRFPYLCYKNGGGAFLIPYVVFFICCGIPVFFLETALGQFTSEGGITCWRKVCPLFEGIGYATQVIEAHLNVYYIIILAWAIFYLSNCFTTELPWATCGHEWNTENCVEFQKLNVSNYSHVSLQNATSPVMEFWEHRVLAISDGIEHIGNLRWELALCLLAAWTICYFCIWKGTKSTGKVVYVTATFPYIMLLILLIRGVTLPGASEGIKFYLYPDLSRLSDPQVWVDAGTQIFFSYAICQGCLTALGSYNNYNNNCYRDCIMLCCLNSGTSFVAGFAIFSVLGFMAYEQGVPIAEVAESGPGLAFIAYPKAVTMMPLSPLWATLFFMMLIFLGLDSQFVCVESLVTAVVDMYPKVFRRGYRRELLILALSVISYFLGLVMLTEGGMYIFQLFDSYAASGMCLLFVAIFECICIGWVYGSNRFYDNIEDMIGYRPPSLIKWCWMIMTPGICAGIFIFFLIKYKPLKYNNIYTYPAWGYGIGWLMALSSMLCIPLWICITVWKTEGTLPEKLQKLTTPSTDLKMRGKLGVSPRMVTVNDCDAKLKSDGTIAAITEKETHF
Sequence of D(1A) dopamine receptor (Homo sapiens) (P21728 whole entry): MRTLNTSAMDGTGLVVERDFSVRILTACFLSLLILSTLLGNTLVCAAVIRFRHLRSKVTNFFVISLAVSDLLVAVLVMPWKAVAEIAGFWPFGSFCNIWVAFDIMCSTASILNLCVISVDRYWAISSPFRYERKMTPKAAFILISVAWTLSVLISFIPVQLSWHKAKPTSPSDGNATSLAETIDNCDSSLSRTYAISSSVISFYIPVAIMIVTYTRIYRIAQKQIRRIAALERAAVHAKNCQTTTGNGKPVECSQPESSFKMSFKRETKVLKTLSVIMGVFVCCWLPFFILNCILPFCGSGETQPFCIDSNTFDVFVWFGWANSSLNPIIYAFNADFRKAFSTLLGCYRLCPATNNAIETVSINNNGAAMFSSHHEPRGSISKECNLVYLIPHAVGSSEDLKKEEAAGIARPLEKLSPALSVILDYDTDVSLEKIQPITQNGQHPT

Turning to `O=C(NC1CCN(Cc2ccccc2)CC1)c1ccc(Cl)nc1Cl`, the IC50 in test [1] is 405 µM; on GABA transporter 3 it was more than 400 µM; in test [2] (read-out: IC50) it was 479 µM; in test [3], 23 µM. Further, the inhibition result in test [4] is “Active”. The inhibition result in test [5] is “inactive”.
Regarding `O=C(NC1CCN(Cc2ccccc2)CC1)c1ccc(Cl)cc1Cl`, the IC50 in test [1] was 460 µM; on GABA transporter 3, more than 200 µM; in test [2], more than 100 µM; in test [3], 19 µM. In addition, the inhibition entry in test [4] and in test [5] was “Active” throughout.

The values are drawn from ChEMBL document CHEMBL4028872, “Structure-Activity Relationship, Pharmacological Characterization, and Molecular Modeling of Noncompetitive Inhibitors of the Betaine/γ-Aminobutyric Acid Transporter 1 (BGT1)” (J Med Chem, 2017).
